For test [1], the system named is Candida albicans. Briefly: Ratio of the in vitro minimal inhibitory to that of bifonazole against Candida albicans (MIC(compound)/MIC(bifonazole)). In kind it is functional. The essentials: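 Broth microdilution per NCCLS M27-A2 against 12 Candida albicans strains (AIDS oropharyngeal, HIV vulvovaginitis isolates, ATCC 24433 and 20891, lab strains 3153 and CA2). Inoculum ~10^4 cells/mL in RPMI 1640, pH 7.0; DMSO stocks 6.4 mg/mL, twofold dilutions 0.016–64 μg/mL; read at 24 h, 28 °C, no visible growth. Mean MIC over strains converted to μmol/mL, divided by bifonazole MIC.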

Test [2] concerns Candida albicans. Put plainly: In vitro concentration causing 50% inhibition of Candida albicans with percentage of resistant strains %R = 0 (MIC > 64 ug/mL) at a range of 0.016-0.5 ug/mL. In kind it is functional.
In test [3] the test system is Candida albicans. Briefly: In vitro minimal inhibitory concentration against Candida albicans with percentage of resistant strains %R = 0 (MIC > 64 ug/mL) at a range of 0.016-0.5 ug/mL. The format is functional.
In test [4] the test system is Candida albicans. Briefly: In vitro concentration causing 90% inhibition of Candida albicans with percentage of resistant strains %R = 0 (MIC > 64 ug/mL) at a range of 0.016-0.5 ug/mL. In kind it is functional.
In test [5] the test system is Candida albicans. Briefly: In vitro concentration causing 50% inhibition of Candida albicans with percentage of resistant strains %R = 16.6 (MIC > 64 ug/mL) at a range of 0.5-4 ug/mL. The format is functional.
Test [6] deals with Candida albicans. Briefly: In vitro minimal inhibitory concentration against Candida albicans with percentage of resistant strains %R = 16.6 (MIC > 64 ug/mL) at a range of 0.5-4 ug/mL. The format is functional.
For test [7], the system named is Candida albicans. Briefly: In vitro concentration causing 90% inhibition of Candida albicans with percentage of resistant strains %R = 16.6 (MIC > 64 ug/mL) at a range of 0.5-4 ug/mL. In kind it is functional.
Test [8] concerns Candida albicans. Briefly: In vitro concentration causing 90% inhibition of Candida albicans with percentage of resistant strains %R = 0 (MIC > 64 ug/mL) at a range of 0.062-0.5 ug/mL. The format is functional.
Test [9] has as its system Candida albicans. Put plainly: In vitro concentration causing 50% inhibition of Candida albicans with percentage of resistant strains %R = 0 (MIC > 64 ug/mL) at a range of 0.062-0.5 ug/mL. In kind it is functional.
Test [10] concerns Candida albicans. Briefly: In vitro minimal inhibitory concentration against Candida albicans with percentage of resistant strains %R = 0 (MIC > 64 ug/mL) at a range of 0.062-0.5 ug/mL. In kind it is functional.
The test system of test [11] is Candida albicans. Put plainly: In vitro minimal inhibitory concentration against Candida albicans with percentage of resistant strains %R = 33.3 (MIC > 64 ug/mL) at a range of 0.065-4 ug/mL. The format is functional.
The subject of test [12] is Candida albicans. Briefly: In vitro concentration causing 90% inhibition of Candida albicans with percentage of resistant strains %R = 33.3 (MIC > 64 ug/mL) at a range of 0.065-4 ug/mL. The format is functional.
Test [13] relates to Candida albicans. Briefly: In vitro concentration causing 50% inhibition of Candida albicans with percentage of resistant strains %R = 33.3 (MIC > 64 ug/mL) at a range of 0.065-4 ug/mL. The format is functional.
Test [14] relates to Candida albicans. Briefly: In vitro concentration causing 50% inhibition of Candida albicans with percentage of resistant strains %R = 33.3 (MIC > 64 ug/mL) at a range of 0.25-32 ug/mL.
In test [15] the test system is Candida albicans. Briefly: In vitro minimal inhibitory concentration against Candida albicans with percentage of resistant strains %R = 33.3 (MIC > 64 ug/mL) at a range of 0.25-32 ug/mL.
The test system of test [16] is Candida albicans. Briefly: In vitro concentration causing 90% inhibition of Candida albicans with percentage of resistant strains %R = 33.3 (MIC > 64 ug/mL) at a range of 0.25-32 ug/mL.
In test [17] the test system is Candida albicans. Briefly: In vitro concentration causing 50% inhibition of Candida albicans with percentage of resistant strains %R = 41.6 (MIC > 64 ug/mL) at a range of 0.062-0.125 ug/mL. In kind it is functional.
Test [18] deals with Candida albicans. Briefly: In vitro minimal inhibitory concentration against Candida albicans with percentage of resistant strains %R = 41.6 (MIC > 64 ug/mL) at a range of 0.062-0.125 ug/mL. The format is functional.
Test [19] concerns Candida albicans. Briefly: In vitro concentration causing 90% inhibition of Candida albicans with percentage of resistant strains %R = 41.6 (MIC > 64 ug/mL) at a range of 0.062-0.125 ug/mL. The format is functional.
Test [20] concerns Candida albicans. Put plainly: In vitro concentration causing 50% inhibition of Candida albicans with percentage of resistant strains %R = 33.33 (MIC > 64 ug/mL) at a range of 0.125-2 ug/mL. The format is functional.
Test [21] has as its system Candida albicans. Briefly: In vitro concentration causing 90% inhibition of Candida albicans with percentage of resistant strains %R = 33.33 (MIC > 64 ug/mL) at a range of 0.125-2 ug/mL. The format is functional.
Test [22] has as its system Candida albicans. Briefly: In vitro minimal inhibitory concentration against Candida albicans with percentage of resistant strains %R = 33.33 (MIC > 64 ug/mL) at a range of 0.125-2 ug/mL. The format is functional.

≈ marks a conversion by molar mass, not a printed value.

Regarding `Clc1ccc(C(c2c[nH]cc2-c2ccc(-n3cccc3)cc2)n2ccnc2)c(Cl)c1` (stereo not drawn), the Ratio in the test on Candida albicans [1] worked out at 1.3.

With `Cc1ccc(C(c2ccn(-c3ccc(F)cc3)c2)n2ccnc2)cc1` (stereo not drawn), the Ratio with Candida albicans [1] was determined as 3.1.

Turning to `Fc1ccc(-n2ccc(C(c3ccccc3)n3ccnc3)c2)cc1` (stereo not drawn), the Ratio in the test on Candida albicans [1] amounted to 4.1.

On to `C=Cn1cc(-c2ccc(Cl)cc2)c(C(c2ccccc2)n2ccnc2)c1` (stereo not drawn), for which the MIC50 (commonly an inhibitory concentration at the 50% level, which refers to growth in some studies and to a panel of isolates in others) against Candida albicans [2] turned out to be 0.032 µg/mL (≈ 0.0889 µM). In the test on Candida albicans [3], the MIC (usually the lowest concentration found to suppress growth) was 0.125 µg/mL (≈ 0.347 µM). Also, the Ratio in the test with Candida albicans [1] worked out at 0.031. Besides, the MIC90 (usually an inhibitory concentration at the 90% level, which refers to growth in some studies and to a panel of isolates in others) with Candida albicans [4] was 0.25 µg/mL (≈ 0.695 µM).

On to `COC(=O)/C=C/n1cc(-c2ccc(Cl)cc2)c(C(c2ccccc2)n2ccnc2)c1` (stereo not drawn), for which the MIC50 in the test on Candida albicans [5] turned out to be 2 µg/mL (≈ 4.79 µM). Besides, in the test on Candida albicans [6], the minimal inhibitory concentration (MIC) was 1.62 µg/mL (≈ 3.88 µM). Besides, the Ratio in the test with Candida albicans [1] was determined as 0.34. Moreover, in the test with Candida albicans [7], the MIC90 was 4 µg/mL (≈ 9.57 µM).

In the case of `Cn1cc(-c2ccccc2)c(C(c2ccc3ccccc3c2)n2ccnc2)c1` (stereo not drawn), the Ratio with Candida albicans [1] stood at 63.

Take `CC(C)=CCn1cc(-c2ccc(Cl)cc2)c(C(c2ccccc2)n2ccnc2)c1` (stereo not drawn): in the test on Candida albicans [8], the MIC90 amounted to 0.5 µg/mL (≈ 1.24 µM). The molecule also came in with an MIC50 in the test on Candida albicans [9] of 0.065 µg/mL (≈ 0.162 µM). Also, the Ratio in the test with Candida albicans [1] worked out at 0.043. In addition, the MIC in the test with Candida albicans [10] is 0.194 µg/mL (≈ 0.483 µM).

On to `COc1ccc(C(Cc2cccc(Cl)c2)n2ccnc2)cc1` (stereo not drawn), for which, in the test with Candida albicans [1], the Ratio was determined as 44.

As for `c1ccc(C(c2ccc(-n3cccc3)cc2)n2ccnc2)cc1` (stereo not drawn), the Ratio in the test on Candida albicans [1] came out at 6.8.

On to `Clc1ccc(-c2c[nH]cc2C(c2ccccc2)n2ccnc2)cc1` (stereo not drawn), for which the MIC against Candida albicans [11] stood at 2.5 µg/mL (≈ 7.49 µM). For the same molecule, in the test on Candida albicans [1], the Ratio is given as 0.66. Also, the MIC90 in the test on Candida albicans [12] is 4 µg/mL (≈ 12 µM). For the same molecule, the MIC50 with Candida albicans [13] was determined as 0.125 µg/mL (≈ 0.374 µM).

As for `COc1ccc(C(Cc2ccccc2[N+](=O)[O-])n2ccnc2)cc1` (stereo not drawn), in the test on Candida albicans [1], the Ratio is on record as 97.

Turning to `CCn1cc(-c2ccc(Cl)cc2)c(C(c2ccccc2)n2ccnc2)c1` (stereo not drawn), in the test on Candida albicans [14], the MIC50 was 1 µg/mL (≈ 2.76 µM). The same molecule had an MIC in the test on Candida albicans [15] of 5.59 µg/mL (≈ 15.4 µM). Besides, the Ratio with Candida albicans [1] was 0.11. This molecule also gave an MIC90 in the test on Candida albicans [16] of 8 µg/mL (≈ 22.1 µM).

As to `CC(Cc1ccc(N)cc1)n1ccnc1.COc1ccccc1` (stereo not drawn), the Ratio in the test with Candida albicans [1] was found to be 1.4.

`Cn1cc(-c2ccc(Cl)cc2)c(C(c2ccccc2)n2ccnc2)c1` (stereo not drawn): the MIC50 in the test with Candida albicans [17] was found to be 0.062 µg/mL (≈ 0.178 µM). The same molecule registered a minimum inhibitory concentration (MIC) in the test with Candida albicans [18] of 0.097 µg/mL (≈ 0.279 µM). Also, the Ratio with Candida albicans [1] is on record as 0.025. Besides, in the test with Candida albicans [19], the MIC90 turned out to be 0.125 µg/mL (≈ 0.359 µM).

Consider `O=[N+]([O-])c1ccc(-c2c[nH]cc2C(c2ccc(Cl)cc2Cl)n2ccnc2)cc1` (stereo not drawn), for which the Ratio in the test with Candida albicans [1] is 4.5.

As to `Clc1ccc(C(c2c[nH]cc2-c2ccc(-c3ccccc3)cc2)n2ccnc2)c(Cl)c1` (stereo not drawn), the Ratio in the test on Candida albicans [1] was 4.3.

In the case of `Clc1ccc(-n2ccc(C(c3ccccc3)n3ccnc3)c2)cc1` (stereo not drawn), in the test on Candida albicans [1], the Ratio came out at 0.7.

On to `Clc1ccc(-c2cn(CC3CC3)cc2C(c2ccccc2)n2ccnc2)cc1` (stereo not drawn), for which the MIC50 with Candida albicans [2] worked out at 0.016 µg/mL (≈ 0.0412 µM). For the same molecule, in the test with Candida albicans [3], the MIC was found to be 0.111 µg/mL (≈ 0.286 µM). In addition, in the test with Candida albicans [1], the Ratio is 0.025. The molecule also had an MIC90 against Candida albicans [4] of 0.125 µg/mL (≈ 0.322 µM).

Take `c1ccc(C(c2ccn(-c3ccccc3)c2)n2ccnc2)cc1` (stereo not drawn): the Ratio in the test with Candida albicans [1] is given as 2.3.

In the case of `Fc1ccc(C(c2ccn(-c3ccccc3)c2)n2ccnc2)cc1` (stereo not drawn), in the test with Candida albicans [1], the Ratio is 1.8.

Regarding `CSc1ccc(-c2c[nH]cc2C(c2ccc(Cl)cc2Cl)n2ccnc2)cc1` (stereo not drawn), in the test with Candida albicans [1], the Ratio is listed as 2.8.

In the test on Candida albicans [20], `CCn1cc(-c2ccc(Cl)c(Cl)c2)c(C(c2ccc(C)cc2)n2ccnc2)c1` (stereo not drawn) gave an MIC50 of 2 µg/mL (≈ 4.87 µM). Besides, the Ratio in the test on Candida albicans [1] amounted to 0.47. The same molecule returned an MIC90 against Candida albicans [21] of 2 µg/mL (≈ 4.87 µM). The same molecule yielded an MIC against Candida albicans [22] of 2.18 µg/mL (≈ 5.31 µM).

In the case of `Oc1ccc(-c2c[nH]cc2C(c2ccc(Cl)cc2Cl)n2ccnc2)cc1` (stereo not drawn), the Ratio in the test with Candida albicans [1] is 26.

In the case of `Cc1ccc(C(c2ccn(-c3ccccc3)c2)n2ccnc2)cc1` (stereo not drawn), the Ratio in the test with Candida albicans [1] worked out at 1.2.

Values taken from ChEMBL document CHEMBL1141140, “Antifungal agents. 11. N-substituted derivatives of 1-[(aryl)(4-aryl-1H-pyrrol-3-yl)methyl]-1H-imidazole: synthesis, anti-Candida activity, and QSAR studies” (2005).
